For assay [1], the target named is T1, 5-hydroxytryptamine receptor 1D (Homo sapiens, UniProt P28221). The experiment in a line: Displacement of [3H]5-HT from human recombinant 5-HT1D receptor expressed in CHO cells. The class given is cell-based. A general note: In a radioligand displacement assay an active substance lowers the binding of a labelled ligand.
Assay [2] addresses 5-hydroxytryptamine receptor 2A (Homo sapiens, UniProt P28223). The experiment in a line: Binding affinity to human recombinant 5-HT2A receptor by radioligand displacement assay.
Assay [3] addresses 5-hydroxytryptamine receptor 6 (Homo sapiens, UniProt P50406). Put plainly: Binding affinity to human recombinant 5-HT6 receptor by radioligand displacement assay.
Assay [4] deals with T2, 5-hydroxytryptamine receptor 1A (Homo sapiens, UniProt P08908).
T2 sequence (P08908 whole entry): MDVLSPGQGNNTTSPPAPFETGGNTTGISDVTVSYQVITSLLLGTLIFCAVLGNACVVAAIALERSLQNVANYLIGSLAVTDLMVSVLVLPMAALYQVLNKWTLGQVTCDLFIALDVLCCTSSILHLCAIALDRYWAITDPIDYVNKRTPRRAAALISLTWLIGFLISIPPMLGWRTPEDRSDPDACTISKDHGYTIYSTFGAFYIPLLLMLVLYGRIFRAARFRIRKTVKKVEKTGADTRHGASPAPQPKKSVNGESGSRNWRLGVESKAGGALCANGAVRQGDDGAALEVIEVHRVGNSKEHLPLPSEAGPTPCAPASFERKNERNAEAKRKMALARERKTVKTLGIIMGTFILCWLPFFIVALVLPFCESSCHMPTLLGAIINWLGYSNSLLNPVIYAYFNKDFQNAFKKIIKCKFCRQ
Put plainly: Displacement of [3H]WAY100635 from human recombinant 5-HT1A receptor expressed in CHO cells. It is filed as cell-based.

Assay [5] addresses T3, 5-hydroxytryptamine receptor 2C (Homo sapiens, UniProt P28335).
T3 sequence (P28335 whole entry): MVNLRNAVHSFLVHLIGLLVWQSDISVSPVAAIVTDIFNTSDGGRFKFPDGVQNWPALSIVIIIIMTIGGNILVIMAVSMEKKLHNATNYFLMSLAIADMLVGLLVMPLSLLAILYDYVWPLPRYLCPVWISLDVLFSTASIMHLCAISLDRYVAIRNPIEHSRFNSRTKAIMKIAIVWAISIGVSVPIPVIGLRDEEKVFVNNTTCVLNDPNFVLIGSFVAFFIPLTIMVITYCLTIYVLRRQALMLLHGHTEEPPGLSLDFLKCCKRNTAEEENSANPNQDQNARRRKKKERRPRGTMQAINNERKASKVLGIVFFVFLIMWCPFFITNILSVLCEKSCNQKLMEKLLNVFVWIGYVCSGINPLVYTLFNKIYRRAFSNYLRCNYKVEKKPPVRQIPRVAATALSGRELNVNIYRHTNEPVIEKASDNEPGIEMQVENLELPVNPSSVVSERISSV
The experiment in a line: Binding affinity to human recombinant 5-HT2C receptor by radioligand displacement assay.

In assay [6] the target is D(3) dopamine receptor (Homo sapiens, UniProt P35462). The experiment in a line: Binding affinity to human recombinant dopamine D3 receptor by radioligand displacement assay.
D(3) dopamine receptor, sequence (P35462 whole entry): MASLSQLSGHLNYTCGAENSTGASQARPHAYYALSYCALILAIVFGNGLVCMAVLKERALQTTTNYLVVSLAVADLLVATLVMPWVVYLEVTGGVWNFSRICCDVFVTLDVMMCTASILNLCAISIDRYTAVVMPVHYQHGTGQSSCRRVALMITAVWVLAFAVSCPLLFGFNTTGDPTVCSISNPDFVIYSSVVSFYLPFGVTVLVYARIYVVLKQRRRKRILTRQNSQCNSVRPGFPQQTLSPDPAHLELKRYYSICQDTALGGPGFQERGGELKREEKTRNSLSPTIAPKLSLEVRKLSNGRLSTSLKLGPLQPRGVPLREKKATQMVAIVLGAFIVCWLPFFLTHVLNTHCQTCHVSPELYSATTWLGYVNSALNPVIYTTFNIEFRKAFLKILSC
Assay [7] addresses 5-hydroxytryptamine receptor 2B (Homo sapiens, UniProt P41595). Put plainly: Binding affinity to human recombinant 5-HT2B receptor by radioligand displacement assay.
For assay [8], the target named is T4, 5-hydroxytryptamine receptor 1A (Homo sapiens) (UniProt P08908).
T4 sequence (whole entry): T2 sequence (P08908 whole entry)
The experiment in a line: Inverse agonist activity at human recombinant 5-HT1A receptor expressed in HEK293 cells by [S35]GTPgammaS binding assay. The class given is functional, cell-based. The gist of the method: (§1)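 [35S]-GTPγS binding in membranes from 10^6 cells (HEK293 for 5-HT1A; CHO for 5-HT1B, 5-HT1D), preincubated 30 min at 30 °C with compound in 20 mM HEPES pH 7.4, 3 mM MgCl2, 100 mM NaCl, 10 μM GDP, 0.2 mM ascorbate. 100 pM [35S]-GTPγS added, 30 min more at 30 °C; nonspecific with 20 μM GTPγS; filtration and scintillation counting.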
In general terms: GTPγS is a poorly hydrolysed GTP analogue; its binding reports G protein activation.

Assay [9] has as its target T5, 5-hydroxytryptamine receptor 1B (Homo sapiens, UniProt P28222). The experiment in a line: Inverse agonist activity at human recombinant 5-HT1B receptor expressed in CHO cells by [S35]GTPgammaS binding assay. The class given is functional, cell-based. In outline:
as §1

Assay [10] addresses Voltage-gated inwardly rectifying potassium channel KCNH2 (Homo sapiens, UniProt Q12809). Put plainly: Displacement of [3H]dofetilide from human ERG by SPA.
In assay [11] the target is T5, 5-hydroxytryptamine receptor 1B. Put plainly: Displacement of [3H]5-HT from human recombinant 5-HT1B receptor expressed in CHO cells. The class given is cell-based.
In assay [12] the target is 5-hydroxytryptamine receptor 7 (Homo sapiens, UniProt P34969). The experiment in a line: Binding affinity to human recombinant 5-HT7 receptor by radioligand displacement assay.
5-hydroxytryptamine receptor 7, sequence (P34969 whole entry): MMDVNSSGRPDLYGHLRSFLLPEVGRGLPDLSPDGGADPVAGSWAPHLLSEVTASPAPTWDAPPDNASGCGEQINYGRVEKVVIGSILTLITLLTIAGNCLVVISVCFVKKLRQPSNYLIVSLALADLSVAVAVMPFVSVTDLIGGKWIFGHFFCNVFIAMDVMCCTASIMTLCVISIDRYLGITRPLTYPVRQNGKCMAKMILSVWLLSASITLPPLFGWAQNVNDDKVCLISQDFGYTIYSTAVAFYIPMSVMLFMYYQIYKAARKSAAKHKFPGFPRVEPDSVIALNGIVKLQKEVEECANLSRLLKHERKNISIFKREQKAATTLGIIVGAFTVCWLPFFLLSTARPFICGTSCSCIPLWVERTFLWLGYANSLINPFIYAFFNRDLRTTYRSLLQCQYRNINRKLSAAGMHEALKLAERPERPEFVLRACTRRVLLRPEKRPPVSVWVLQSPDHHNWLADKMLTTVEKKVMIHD
In assay [13] the target is T1, 5-hydroxytryptamine receptor 1D. Put plainly: Inverse agonist activity at human recombinant 5-HT1D receptor expressed in CHO cells by [S35]GTPgammaS binding assay. It is filed as functional, cell-based. In outline:
as §1

For assay [14], the target named is Sodium-dependent serotonin transporter (Rattus norvegicus, UniProt P31652). Put plainly: Inhibition of [3H]5-HT uptake at SERT in rat cortical synaptosomes. It is filed as subcellular, Brain.
Sodium-dependent serotonin transporter, sequence (P31652 whole entry): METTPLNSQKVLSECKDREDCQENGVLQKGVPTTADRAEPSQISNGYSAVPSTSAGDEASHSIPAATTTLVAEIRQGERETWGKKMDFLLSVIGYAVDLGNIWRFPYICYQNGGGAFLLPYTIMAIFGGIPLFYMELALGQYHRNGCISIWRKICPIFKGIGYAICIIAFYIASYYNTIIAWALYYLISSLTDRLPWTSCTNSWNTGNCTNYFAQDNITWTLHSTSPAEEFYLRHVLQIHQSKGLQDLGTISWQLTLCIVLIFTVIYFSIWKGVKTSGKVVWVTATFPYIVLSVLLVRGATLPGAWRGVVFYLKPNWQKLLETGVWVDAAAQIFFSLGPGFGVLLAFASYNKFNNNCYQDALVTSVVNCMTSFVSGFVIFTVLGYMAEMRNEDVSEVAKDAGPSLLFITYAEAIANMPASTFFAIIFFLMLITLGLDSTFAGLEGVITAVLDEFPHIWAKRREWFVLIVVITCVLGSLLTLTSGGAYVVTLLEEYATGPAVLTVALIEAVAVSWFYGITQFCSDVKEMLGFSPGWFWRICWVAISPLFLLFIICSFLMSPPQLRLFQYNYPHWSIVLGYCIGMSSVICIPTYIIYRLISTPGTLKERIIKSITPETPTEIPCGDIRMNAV
Assay [15] addresses D(2) dopamine receptor (Homo sapiens, UniProt P14416). Put plainly: Binding affinity to human recombinant dopamine D2 receptor by radioligand displacement assay.
Assay [16] deals with T4, 5-hydroxytryptamine receptor 1A (Homo sapiens). Put plainly: Intrinsic activity at human recombinant 5-HT1A receptor expressed in HEK293 cells by [S35]GTPgammaS binding assay relative to 5-HT. The class given is functional, cell-based. In outline: as §1
Assay [17] addresses T1, 5-hydroxytryptamine receptor 1D. Put plainly: Intrinsic activity at human recombinant 5-HT1D receptor expressed in CHO cells by [S35]GTPgammaS binding assay relative to 5-HT. It is filed as functional, cell-based. The gist of the method: as §1
For assay [18], the target named is T5, 5-hydroxytryptamine receptor 1B. The experiment in a line: Intrinsic activity at human recombinant 5-HT1B receptor expressed in CHO cells by [S35]GTPgammaS binding assay relative to 5-HT. It is filed as functional, cell-based. The gist of the method:
as §1

What is called Ki is a dissociation constant, usually derived from enzyme kinetics or from competition with a known ligand.

Each structure is given as a SMILES string. Calls of active or inactive are those of the source. No cut-off for these calls is given here.

T1 sequence (P28221 whole entry): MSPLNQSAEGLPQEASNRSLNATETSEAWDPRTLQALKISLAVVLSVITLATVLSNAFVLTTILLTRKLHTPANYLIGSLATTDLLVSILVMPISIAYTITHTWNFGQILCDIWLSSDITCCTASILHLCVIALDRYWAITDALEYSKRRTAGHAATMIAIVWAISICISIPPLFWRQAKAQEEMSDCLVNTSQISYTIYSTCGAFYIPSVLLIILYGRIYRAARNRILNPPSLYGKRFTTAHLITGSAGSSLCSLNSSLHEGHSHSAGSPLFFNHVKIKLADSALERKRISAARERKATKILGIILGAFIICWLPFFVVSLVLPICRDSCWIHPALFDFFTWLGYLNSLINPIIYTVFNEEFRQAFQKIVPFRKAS
T5 sequence (P28222 whole entry): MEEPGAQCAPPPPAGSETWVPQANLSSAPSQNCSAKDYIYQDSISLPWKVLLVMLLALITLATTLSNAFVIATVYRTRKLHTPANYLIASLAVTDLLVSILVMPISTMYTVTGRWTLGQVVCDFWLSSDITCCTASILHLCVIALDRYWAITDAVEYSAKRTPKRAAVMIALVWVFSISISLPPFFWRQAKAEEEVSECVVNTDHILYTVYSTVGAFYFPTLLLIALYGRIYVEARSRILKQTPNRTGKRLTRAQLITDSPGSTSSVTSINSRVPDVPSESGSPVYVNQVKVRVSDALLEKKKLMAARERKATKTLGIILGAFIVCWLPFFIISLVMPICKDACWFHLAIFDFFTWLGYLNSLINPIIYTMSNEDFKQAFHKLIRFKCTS
Voltage-gated inwardly rectifying potassium channel KCNH2, sequence (Q12809 whole entry): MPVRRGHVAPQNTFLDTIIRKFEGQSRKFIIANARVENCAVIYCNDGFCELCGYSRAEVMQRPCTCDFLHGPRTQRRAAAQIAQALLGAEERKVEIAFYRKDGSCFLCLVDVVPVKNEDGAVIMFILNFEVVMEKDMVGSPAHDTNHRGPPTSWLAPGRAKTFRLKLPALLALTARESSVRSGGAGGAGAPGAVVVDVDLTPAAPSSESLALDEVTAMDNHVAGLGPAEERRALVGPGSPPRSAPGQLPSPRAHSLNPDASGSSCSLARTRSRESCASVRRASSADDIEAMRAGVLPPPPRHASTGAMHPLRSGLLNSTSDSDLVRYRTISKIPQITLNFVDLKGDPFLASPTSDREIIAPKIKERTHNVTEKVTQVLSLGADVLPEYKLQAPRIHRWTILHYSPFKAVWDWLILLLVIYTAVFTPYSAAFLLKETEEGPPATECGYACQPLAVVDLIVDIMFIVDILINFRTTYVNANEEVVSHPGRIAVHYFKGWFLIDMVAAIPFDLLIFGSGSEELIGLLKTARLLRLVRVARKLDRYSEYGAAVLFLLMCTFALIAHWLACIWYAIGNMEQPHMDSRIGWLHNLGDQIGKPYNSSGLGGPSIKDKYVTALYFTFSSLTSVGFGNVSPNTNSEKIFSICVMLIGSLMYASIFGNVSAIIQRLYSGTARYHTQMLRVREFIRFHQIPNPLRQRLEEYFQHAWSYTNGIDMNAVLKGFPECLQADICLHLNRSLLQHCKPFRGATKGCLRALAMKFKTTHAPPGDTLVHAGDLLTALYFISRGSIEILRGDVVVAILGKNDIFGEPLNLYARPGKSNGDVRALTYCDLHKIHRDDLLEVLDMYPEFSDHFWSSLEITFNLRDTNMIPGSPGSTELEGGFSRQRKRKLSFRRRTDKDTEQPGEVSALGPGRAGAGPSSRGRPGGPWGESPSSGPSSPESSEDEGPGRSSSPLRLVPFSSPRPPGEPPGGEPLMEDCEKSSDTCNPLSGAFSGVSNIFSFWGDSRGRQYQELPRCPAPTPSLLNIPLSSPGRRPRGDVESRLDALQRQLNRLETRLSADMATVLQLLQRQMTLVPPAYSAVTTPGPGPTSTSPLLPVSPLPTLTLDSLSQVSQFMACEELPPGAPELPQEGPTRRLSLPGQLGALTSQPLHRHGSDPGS
5-hydroxytryptamine receptor 2B, sequence (P41595 whole entry): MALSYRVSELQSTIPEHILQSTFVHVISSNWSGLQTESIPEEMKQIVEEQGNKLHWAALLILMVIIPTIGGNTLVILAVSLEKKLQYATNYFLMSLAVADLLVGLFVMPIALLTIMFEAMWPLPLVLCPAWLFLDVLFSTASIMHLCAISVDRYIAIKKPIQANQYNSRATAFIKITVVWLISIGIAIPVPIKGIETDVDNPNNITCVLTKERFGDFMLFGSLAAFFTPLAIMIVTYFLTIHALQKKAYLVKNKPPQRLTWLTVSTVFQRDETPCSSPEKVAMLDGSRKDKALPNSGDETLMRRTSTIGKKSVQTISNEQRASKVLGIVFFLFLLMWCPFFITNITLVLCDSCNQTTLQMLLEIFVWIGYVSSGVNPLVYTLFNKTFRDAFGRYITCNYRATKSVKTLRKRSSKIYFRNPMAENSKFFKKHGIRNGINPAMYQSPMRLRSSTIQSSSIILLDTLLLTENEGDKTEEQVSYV
D(2) dopamine receptor, sequence (P14416 whole entry): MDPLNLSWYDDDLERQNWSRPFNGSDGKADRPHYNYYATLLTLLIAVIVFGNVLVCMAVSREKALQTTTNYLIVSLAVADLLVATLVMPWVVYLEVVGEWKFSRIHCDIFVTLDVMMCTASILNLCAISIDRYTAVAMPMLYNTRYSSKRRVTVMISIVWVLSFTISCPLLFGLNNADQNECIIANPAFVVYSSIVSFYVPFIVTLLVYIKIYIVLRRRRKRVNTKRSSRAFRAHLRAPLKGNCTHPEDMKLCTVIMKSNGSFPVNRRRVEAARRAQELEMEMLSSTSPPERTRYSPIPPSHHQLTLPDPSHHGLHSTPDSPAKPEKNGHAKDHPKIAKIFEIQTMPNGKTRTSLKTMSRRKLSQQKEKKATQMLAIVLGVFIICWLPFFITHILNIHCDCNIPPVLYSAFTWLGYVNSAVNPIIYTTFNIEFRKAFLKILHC
5-hydroxytryptamine receptor 6, sequence (P50406 whole entry): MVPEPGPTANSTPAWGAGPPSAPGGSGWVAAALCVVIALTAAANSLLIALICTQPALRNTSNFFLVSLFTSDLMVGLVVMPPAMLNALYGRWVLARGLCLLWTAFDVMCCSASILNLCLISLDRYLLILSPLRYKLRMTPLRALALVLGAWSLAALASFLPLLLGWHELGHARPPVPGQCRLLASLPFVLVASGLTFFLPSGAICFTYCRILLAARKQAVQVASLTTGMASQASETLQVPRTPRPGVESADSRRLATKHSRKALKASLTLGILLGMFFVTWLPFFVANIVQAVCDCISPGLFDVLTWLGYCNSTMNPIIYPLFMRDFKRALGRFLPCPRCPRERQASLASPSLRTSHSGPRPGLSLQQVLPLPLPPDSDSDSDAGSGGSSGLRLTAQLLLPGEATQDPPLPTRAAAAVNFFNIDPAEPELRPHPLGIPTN

On to `Cc1ccc2c(N3CCN(CCc4cccc(NC(=O)c5ccccc5)c4)CC3)cccc2n1`, for which the inhibitory constant (Ki) in [1] was 0.316 nM; in assay [2], 79.4 nM; in assay [3], above 1000 nM; in assay [4], 1 nM; in [5], 794 nM; in [6], 100 nM. Besides, the Ki is 126 nM in assay [7]; 50.1 nM in assay [10]; 2.51 nM in assay [11]; 79.4 nM in assay [12]; 2000 nM in [14]; 398 nM in assay [15]. Also, the outcome in assay [8], in assay [9] and in [13] was Active.

With `Cc1ccc2c(N3CCN(CCc4cccc(NC(=O)c5csc(C)n5)c4)CC3)cccc2n1`, the inhibitory constant (Ki) is 0.398 nM in assay [1]; 0.794 nM in assay [4]; 316 nM in [10]; 3.16 nM in assay [11]; 501 nM in assay [14]. For the same molecule, the result in [8], in assay [9] and in [13] was Active.

Regarding `CCNC(=O)Nc1cccc(CCN2CCN(c3cccc4nc(C)ccc34)CC2)c1`, the Ki in assay [1] was 0.158 nM; in assay [2], 316 nM; in assay [3] it was above 6310 nM; in [4], 2 nM; in assay [5] it was 794 nM; in [6], 126 nM. The inhibition constant (Ki) was 398 nM in assay [7]; 631 nM in [10]; 1.26 nM in assay [11]; 39.8 nM in [12]; 501 nM in [14]; 316 nM in assay [15]. The Intrinsic activity in [16] is 0. Moreover, the outcome in assay [9] and in [13] was Active.

Consider `Cc1ccc2c(N3CCN(CCc4cccc(NC(=O)c5ccc(F)cc5)c4)CC3)cccc2n1`, for which the Ki in assay [1] was 0.398 nM; in [4] it was 1.26 nM; in [11] it was 5.01 nM; in assay [14], 794 nM. For the same molecule, the Intrinsic activity in [17] is 0. For the same molecule, the outcome in assay [8] and in assay [9] was Active.

In the case of `Cc1ccc2c(OCCN3CCC(Cc4cccc(NS(C)(=O)=O)c4)CC3)cccc2n1`, the Intrinsic activity in assay [17] came to 0; in [18], 0.3. In addition, in assay [8], the outcome was Active.

`CC(=O)N(C)c1cccc(CCN2CCN(c3cccc4nc(C)ccc34)CC2)c1`: the Ki in assay [1] was 0.316 nM; in assay [4], 2 nM; in assay [11], 12.6 nM. The Intrinsic activity in assay [17] turned out to be 0; in assay [18], 0.2; in assay [16], 0.1.

In the case of `Cc1ccc2c(N3CCN(CCc4cccc(NS(C)(=O)=O)c4)CC3)cccc2n1`, the Ki in assay [1] was 0.126 nM; in [2] it was 794 nM; in assay [3], above 2510 nM; in assay [4], 0.794 nM; in [5] it was 3160 nM; in assay [6], 200 nM. The Ki in assay [7] is 398 nM; in assay [10], 501 nM; in [11], 0.794 nM; in assay [12], 100 nM; in assay [14] it was 3160 nM; in assay [15], 398 nM.

Consider `COC(=O)Nc1cccc(CCN2CCN(c3cccc4nc(C)ccc34)CC2)c1`, for which the inhibition constant Ki was 0.251 nM in assay [1]; 200 nM in assay [2]; above 1580 nM in assay [3]; 0.398 nM in assay [4]; 794 nM in assay [5]; 100 nM in assay [6]. Further, the Ki in assay [7] is 200 nM; in [12], 25.1 nM; in assay [14], 501 nM; in assay [15], 200 nM. In addition, the Intrinsic activity in assay [17] and in assay [16] was 0 in each case. The result in assay [9] was Active.

The values are drawn from ChEMBL document CHEMBL1629528 (J Med Chem, 2010).
